Source: PubChem
SIAE inh – inhibitors of human sialic acid acetylesterase SIAE | inhibition, % at 9.66 µM | SIAE FP-Rh probe binding, fluorescence polarization | AID 1053197 | actives 0.69% (n = 370,000) | Q9HAT2;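 active = inhibition above a cutoff: mean of compounds within the control limits plus 3 SD of those, cut at about 17% in these data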;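 note: 0% = plate median of compound wells and 100% = probe without SIAE protein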
ABHD4 inh – ABHD4 (mouse) inhibition, primary FP screen; Q8VD66; purified mABHD4, FP-Rh probe fluorescence polarization; inhibition, % at 8.92 µM; actives 0.54% (n = 370,000); AID 720543;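 active = inhibition exceeding the mean over every tested compound plus 3 SD, cut at about 30% in these data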;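 note: 0% = plate median of compound wells and 100% = S159A mutant with DMSO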
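Assay system: wild-type mouse ABHD4 protein; compound: single nominal dose of 8.92 µM, 0.89% DMSO final; schedule: 45 min + 60 min at 25 °C; measured by: FP readout, ex 525 nm / em 598 nm; evaluation: % inhibition of FP-Rh probe binding versus controls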
HTRA1 inh – blocks human HTRA1 serine peptidase; Q92743; recombinant HTRA1, FP-rhodamine activity-based probe, fluorescence polarization; inhibition, % at 5.96 µM; actives 0.5% (n = 340,000); AID 504803; in the data active = inhibition above about 36%;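 note: 0% = enzyme with DMSO and 100% = wells lacking enzyme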
pPAFAH FP inh – inhibitors of human plasma PAF acetylhydrolase (pPAFAH) | actives 1.5% (n = 330,000) | AID 463082 | recombinant pPAFAH, FP-rhodamine probe fluorescence polarization | inhibition, % at 3.39 µM;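 active = inhibition above the mean inhibition across the screen plus 3 SD, cut at about 25% in these data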;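 note: inhibitors block binding of the rhodamine activity-based probe so polarization drops; 0% = enzyme with DMSO and 100% = wells lacking pPAFAH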
Target sequence (Q13093 whole entry, looked up): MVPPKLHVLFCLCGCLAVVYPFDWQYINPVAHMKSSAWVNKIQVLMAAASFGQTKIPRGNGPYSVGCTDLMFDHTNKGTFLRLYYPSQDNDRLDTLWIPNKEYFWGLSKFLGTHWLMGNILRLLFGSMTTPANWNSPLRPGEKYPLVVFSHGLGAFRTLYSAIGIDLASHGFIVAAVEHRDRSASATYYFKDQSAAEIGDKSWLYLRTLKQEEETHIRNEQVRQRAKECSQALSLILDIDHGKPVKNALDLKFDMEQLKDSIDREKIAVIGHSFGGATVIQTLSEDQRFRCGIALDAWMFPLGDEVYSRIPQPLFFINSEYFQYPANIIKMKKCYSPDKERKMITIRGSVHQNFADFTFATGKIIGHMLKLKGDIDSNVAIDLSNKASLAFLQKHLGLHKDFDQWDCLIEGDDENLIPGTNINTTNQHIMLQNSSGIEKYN
TCR CD3 inh – blocks the human TCR-CD3 interaction; TAMRA-labeled TCR probe fluorescence, biochemical; inhibition, % at 9.4 µM; actives 0.37% (n = 360,000); AID 651800; in the data active = inhibition above about 19%;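 note: recombinant mutant TCR 2C K166C tagged with TAMRA read by polarization; 0% = receptor in buffer alone and 100% = receptor with positive control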
pPAFAH confirm – pPAFAH (human) inhibition, confirmed. shares compounds with pPAFAH FP inh. recombinant pPAFAH, FP-Rh probe fluorescence polarization. inhibition, % at 3.39 µM. actives 72% (n = 2,300);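 active = mean inhibition of the triplicate above the hit cutoff set for the earlier primary screen, cut at about 25% in these data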;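 note: 0% = enzyme with DMSO and 100% = wells lacking pPAFAH enzyme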
Active calls of the source: *. An excerpt weighted towards active compounds, which were near 2.3% of everything screened.

For CCCCCCCCN1C(=O)[C@H](CC(=O)NCc2ccc(C)o2)C[C@@]2(C(=O)OC)CCCCC=C12 the results were SIAE inh -8, ABHD4 inh -4 and TCR CD3 inh 0.
Screening CCOC(=O)N1CCN(C(=O)c2noc3c2COc2ccccc2-3)CC1 returned SIAE inh 2, ABHD4 inh 9, HTRA1 inh 1, pPAFAH FP inh 5 and TCR CD3 inh -5.
CCOC(=O)N1CCN(Cc2c(F)cccc2F)CC1 was read as SIAE inh 4, ABHD4 inh 12, HTRA1 inh 6, pPAFAH FP inh -2 and TCR CD3 inh 6.
Screening c1ccc(C2Nc3cccc4cccc(c34)N2)cc1 returned SIAE inh 10, ABHD4 inh 23, HTRA1 inh 5, pPAFAH FP inh 8 and TCR CD3 inh -2.
O=C(CCCN1C(=O)/C(=C/c2ccco2)SC1=S)Nc1cccc(C(=O)O)c1 was read as SIAE inh -4, ABHD4 inh 29, HTRA1 inh 14, pPAFAH FP inh 50*, TCR CD3 inh 6 and pPAFAH confirm 5.
For O=C1c2nc3cc(-c4ccco4)[nH]n3c(=O)c2CN1Cc1ccccc1 the results were SIAE inh 2, ABHD4 inh 25, pPAFAH FP inh 35*, TCR CD3 inh 1 and pPAFAH confirm 12.
CC(C(=O)Nc1ccc(C(=O)O)c(O)c1)N1C(=O)/C(=C\c2ccco2)SC1=S (stereo not drawn) was read as HTRA1 inh 9, pPAFAH FP inh 38* and pPAFAH confirm 13.
`CCc1cc(=O)oc2cc(C)c(CN3CCCC(C)C3)c(O)c12` (stereo not drawn) gave SIAE inh 0, ABHD4 inh 17, HTRA1 inh 2, pPAFAH FP inh 52*, TCR CD3 inh 0 and pPAFAH confirm 13.
Screening C#CCNC(=O)C[C@H]1C(=O)N(Cc2ccc(OC)cc2)C2=CCCCC[C@@]21C(=O)OC returned SIAE inh -5 and ABHD4 inh 2.
Screening Cc1[nH]c2ccccc2c1CC(=O)Nc1ccc(N(C)c2cccnc2)c(-c2cccc(Cl)c2)c1 returned SIAE inh 4, ABHD4 inh 30* and TCR CD3 inh -4.
Screening CCOC(=O)N1CCN(c2cc(NCCC(=O)O)c3c4c(onc24)-c2ccccc2C3=O)CC1 returned HTRA1 inh 40*, pPAFAH FP inh 55* and pPAFAH confirm 37*.
Screening CC(NCc1ccco1)C(=O)N1CCCC1 (stereo not drawn) returned SIAE inh 4 and ABHD4 inh 0.
Screening O=C(NCc1ccc(F)cc1)c1c2c(nc3ccccc13)CCC2 returned SIAE inh -11, ABHD4 inh 14, HTRA1 inh 3, pPAFAH FP inh 36*, TCR CD3 inh 9 and pPAFAH confirm 25*.
Cc1cc(C)cc(Nc2nc(-c3ccc(S(=O)(=O)N4CCCC4)cc3)cs2)c1 was read as SIAE inh 22*, ABHD4 inh 2, HTRA1 inh -11, pPAFAH FP inh 10 and TCR CD3 inh 0.
`O=[N+]([O-])c1cccc(NN=Nc2ccccc2)c1` gave SIAE inh 3, ABHD4 inh 7, HTRA1 inh 4, pPAFAH FP inh 9 and TCR CD3 inh -6.
`CC(C)C(C(=O)O)N1C(=O)/C(=C/C=C/c2ccco2)SC1=S` (stereo not drawn) gave HTRA1 inh 31, pPAFAH FP inh 78* and pPAFAH confirm 54*.
Cc1cccc(S(=O)(=O)Nc2ccc(-c3cn4ccccc4n3)cc2)c1 was read as SIAE inh -5, ABHD4 inh -1, HTRA1 inh -13, pPAFAH FP inh 35*, TCR CD3 inh 4 and pPAFAH confirm 22.
For COc1ccc(CN2C(=O)c3cccnc3C2Nc2ccc(OC)c(Cl)c2)cc1 (stereo not drawn) the results were SIAE inh 3, ABHD4 inh -2, HTRA1 inh -3, pPAFAH FP inh 7 and TCR CD3 inh 6.
Screening Cc1cccc(C)c1-n1cccc1/C=C1\SC(=S)N(c2cccc(C(=O)O)c2)C1=O returned SIAE inh -24, ABHD4 inh -20, HTRA1 inh -145, pPAFAH FP inh 50*, TCR CD3 inh 4 and pPAFAH confirm 51*.
`COc1ccccc1NC(=O)N(C)C[C@H]1Oc2ncc(Br)cc2C(=O)N([C@H](C)CO)C[C@H]1C` gave SIAE inh 5, ABHD4 inh 6, HTRA1 inh 0 and TCR CD3 inh 3.
Screening CCCCCC(=O)NNC(=S)NC(C)=O returned SIAE inh -9, ABHD4 inh -9, HTRA1 inh -1, pPAFAH FP inh 0 and TCR CD3 inh -6.
CC1(c2nnnn2Cc2ccccc2)CCCC(=O)N1Cc1cccs1 (stereo not drawn) was read as SIAE inh -3 and ABHD4 inh -1.
For COc1ccc(S(=O)(=O)Nc2ccc(F)cc2)cc1N(C)S(=O)(=O)c1ccc(Cl)cc1 the results were SIAE inh -1, ABHD4 inh -6, HTRA1 inh -46, pPAFAH FP inh 38*, TCR CD3 inh 5 and pPAFAH confirm 35*.
Screening Cc1ccc(-n2c(CCC(=O)O)ccc2-c2cccs2)cc1 returned SIAE inh 0, ABHD4 inh -8, HTRA1 inh 2, pPAFAH FP inh 51*, TCR CD3 inh -5 and pPAFAH confirm 13.
Screening Cc1ccc(NS(=O)(=O)c2ccc3[nH]c(=O)oc3c2)c(C)c1 returned SIAE inh 3, ABHD4 inh -1, HTRA1 inh -2, pPAFAH FP inh 75*, TCR CD3 inh 6 and pPAFAH confirm 71*.
Screening N#CCC(=O)Nc1ncn(Cc2ccccc2Cl)n1 returned SIAE inh 1, ABHD4 inh 12, HTRA1 inh -2, pPAFAH FP inh 35*, TCR CD3 inh 2 and pPAFAH confirm 3.
`CC(C)=CCC/C(C)=C/CNCC(=O)N1c2ccccc2[C@]2(c3ccccc3)C[C@@H]3C(=O)N(C/C=C(\C)CCC=C(C)C)CC(=O)N3[C@H]12` gave SIAE inh 3 and ABHD4 inh 15.
Screening CC(=O)Nc1cccc2ncccc12 returned SIAE inh -2, ABHD4 inh -9, HTRA1 inh 4, pPAFAH FP inh 55*, TCR CD3 inh -7 and pPAFAH confirm 7.
`CCCCCCCCN1C(=O)[C@H](CC(=O)NCc2cccc3ccccc23)C[C@@]2(C(=O)OCC)CCC=C12` gave SIAE inh -7, ABHD4 inh -2 and TCR CD3 inh 5.
`CCn1c(SCC(=O)Nc2ccccc2-c2ccccc2)nnc1-c1cnccn1` gave SIAE inh -3 and ABHD4 inh 2.
